Measured values: PubChem BioAssay AID624259 (Broad Institute, 2012)
Several values for one entry are separate records, joined by “and”; a condition that tells them apart may be missing. Identical values can stand only once. Activity calls are given as the source filed them.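 How the source made its calls: active means luminescence drop whose fitted half-maximal dose is at or below twice the top valid tested dose; inconclusive means flat fit with 30 to 70% inhibition, or poor fit; inactive means the rest, including signal rises.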

Columns and labels:
[1] = test system: SK-MEL-5 TRPM1-promoter luciferase reporter, 24 h; test: reducers of TRPM1 reporter luminescence – cell-based, SK-MEL-5, dry powder samples, set 3, MITF inhibitor project, dose response (AID 624259)
Summary of the method: (§1)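 Material: SK-MEL-5 TRPM1-promoter luciferase reporter cells; Compound dosing: 100 nL DMSO compound solution per well; Schedule: compound exposure 24 h, 37 °C; Measured by: luminescence after SteadyGlo luciferase reagent addition; Read-out basis: loss of TRPM1 reporter luminescence; Control set: parthenolide as positive (inhibition) control.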

[2] = as above; settings: SK-MEL-5 TRPM1-promoter luciferase reporter, 24 h; at 35 µM (top of the series)
Summary of the method: as §1

Compound	AC50 [1]	activity change, negative = inhibition [2]
C=C1C(=O)OC2C1CC/C(C)=C\CCC1(C)OC21 (stereo not given)	7.5 µM	–
O=C(NC1=C(c2ccc(OC(F)(F)F)cc2)C(=O)c2ccccc2C1=O)c1ccccc1F	34.7 µM	–
CN1CCN(C2=C(NS(=O)(=O)c3cccs3)C(=O)c3ccccc3C2=O)CC1	2.69 µM	–
COc1ccc(S(=O)(=O)N(C(C)=O)c2ccc(OC(C)=O)c3ccccc23)cc1[N+](=O)[O-]	11.5 µM	–
C=CCNC1=C(NS(=O)(=O)c2ccc(Br)cc2)C(=O)c2ccccc2C1=O	22.9 µM	–
O=C(NC1=C(N2CCSCC2)C(=O)c2ccccc2C1=O)c1ccccc1	5.8 µM	–
C=CCNC1=C(NCCCN(CC)CC)C(=O)c2ccccc2C1=O	5.77 µM	–
CCN1CCN(C2=C(NS(=O)(=O)c3cccs3)C(=O)c3ccccc3C2=O)CC1	6.16 µM	–
Cc1ccc(C(=O)NC2=C(c3ccccc3)C(=O)c3ccccc3C2=O)o1	9.24 µM	–
CCN1c2ccccc2NC2N=C(OC)C(c3ccccc3)C21 (stereo not given)	4.27 µM	–
CC(=O)NC1=C(c2ccc(Oc3ccccc3)cc2)C(=O)c2ccccc2C1=O	28.1 µM	–
CN1CCN(C2=C(NC(=O)c3ccccc3)C(=O)c3ccccc3C2=O)CC1	1.13 µM	–
O=C(NC1=C(N2CCOCC2)C(=O)c2ccccc2C1=O)c1ccccc1	11.1 µM	–
CC(=O)NC1=C(c2cccc(Cl)c2)C(=O)c2ccccc2C1=O	7.59 µM	–
COc1ccc(C2=C(NC(=O)c3ccccc3Cl)C(=O)c3ccccc3C2=O)cc1	11.8 µM	–
COc1ccc(C(=O)NC2=C(c3ccc(OC(F)(F)F)cc3)C(=O)c3ccccc3C2=O)cc1	–	-7.11% (inactive)
CC(=O)NC1=C(c2ccccc2)C(=O)c2ccccc2C1=O	8.08 µM	–
O=C1C(Nc2ccccc2)=C(N2CCOCC2)C(=O)c2ccccc21	8.43 µM	–
C=CCNC1=C(NCC=C)C(=O)c2ccccc2C1=O	–	-10.6% (inactive)
O=C(NC1=C(c2ccccc2)C(=O)c2ccccc2C1=O)c1ccc(Br)cc1	18.1 µM	–

Compound	AC50 [1]	activity change, negative = inhibition [2]
O=C(CNc1cccc2ccccc12)N/N=C/c1ccc([N+](=O)[O-])o1	3.08 µM	–
COc1ccc(C(=O)NC2=C(c3ccc(OC)cc3)C(=O)c3ccccc3C2=O)cc1	11.9 µM	–
COc1ccc(C(=O)NC2=C(c3ccccc3)C(=O)c3ccccc3C2=O)cc1	14.7 µM	–
Cc1nc2ccccc2n1/N=C/c1ccc([N+](=O)[O-])s1	3.29 µM	–
C=CCNC1=C(NCCN(CC)CC)C(=O)c2ccccc2C1=O	3.05 µM	–
C=CCNC1=C(Cl)C(=O)c2ccccc2C1=O	4.57 µM and 4.74 µM	–
C=CCNC1=C(N2CCSCC2)C(=O)c2ccccc2C1=O	3.98 µM	–
CC1CCN(CC(CS(=O)(=O)c2ccc([N+](=O)[O-])cc2)N2CCC(C)CC2)CC1 (stereo not given)	14.2 µM	–
CC(=O)NC1=C(c2ccc(Cl)cc2)C(=O)c2ccccc2C1=O	8 µM	–
C=CCNC1=C(N2CCN(C)CC2)C(=O)c2ccccc2C1=O	7.93 µM	–
O=C1C(NS(=O)(=O)c2cccs2)=C(N2CCOCC2)C(=O)c2ccccc21	14.9 µM	–
COc1ccc(C2=C(NC(=O)c3ccc(Cl)cc3)C(=O)c3ccccc3C2=O)cc1	33.6 µM	–
C=CCNC1=C(NCCCN2CCOCC2)C(=O)c2ccccc2C1=O	8.83 µM	–
O=C(NC1=C(c2ccc(OC(F)(F)F)cc2)C(=O)c2ccccc2C1=O)c1ccco1	31.1 µM	–
C=CCNC1=C(N2CCN(CC)CC2)C(=O)c2ccccc2C1=O	11.3 µM	–
COc1ccc(C2=C(NC(=O)c3cccc(Cl)c3)C(=O)c3ccccc3C2=O)cc1	33.5 µM	–
O=C(NC1=C(c2ccccc2)C(=O)c2ccccc2C1=O)c1ccco1	9.91 µM	–
Cc1ccc(C(=O)NC2=C(c3ccc(OC(F)(F)F)cc3)C(=O)c3ccccc3C2=O)o1	27.5 µM	–
CCN1CCN(C2=C(NS(=O)(=O)c3ccc(Br)cc3)C(=O)c3ccccc3C2=O)CC1	12.6 µM	–
COc1ccc(C2=C(NC(=O)c3ccc(OC)cc3-c3cccc(OC)c3)C(=O)c3ccccc3C2=O)cc1	–	25.2% (inactive)

Compound	AC50 [1]	activity change, negative = inhibition [2]
CN1CCN(C2=C(NS(=O)(=O)c3ccc(Br)cc3)C(=O)c3ccccc3C2=O)CC1	2.07 µM	–
COc1ccc(C2=C(NC(=O)c3ccc4ccccc4c3)C(=O)c3ccccc3C2=O)cc1	–	24.2% (inactive)
COc1cccc(C2=C(NC(=O)c3ccccc3)C(=O)c3ccccc3C2=O)c1	32 µM	–
C=CCNC1=C(N2CCCCC2)C(=O)c2ccccc2C1=O	0.722 µM	–
C=CCNC1=C(N2CCOCC2)C(=O)c2ccccc2C1=O	3.46 µM	–
CCN1CCN(C2=C(NC(=O)c3ccccc3)C(=O)c3ccccc3C2=O)CC1	1.27 µM	–
O=C(NC1=C(c2ccc(Oc3ccccc3)cc2)C(=O)c2ccccc2C1=O)c1ccccc1	–	17.5% (inactive)
COc1ccc(C2=C(NC(=O)c3ccccc3OC)C(=O)c3ccccc3C2=O)cc1	–	14.6% (inactive)
CC(=O)NC1=C(c2ccc3c(c2)oc2ccccc23)C(=O)c2ccccc2C1=O	5.89 µM	–
COc1ccc(C2=C(NC(C)=O)C(=O)c3ccccc3C2=O)cc1	6.89 µM	–
O=C(NC1=C(c2ccccc2)C(=O)c2ccccc2C1=O)c1ccccc1	10.5 µM	–
O=C(NC1=C(c2ccc(OC(F)(F)F)cc2)C(=O)c2ccccc2C1=O)c1ccccc1	31.3 µM	–
O=C1C(NS(=O)(=O)c2ccc(Br)cc2)=C(N2CCSCC2)C(=O)c2ccccc21	35.5 µM	–
NC1=C(c2ccccc2)C(=O)c2ccccc2C1=O	14.5 µM	–
COc1cccc(-c2cc(C(=O)NC3=C(Cl)C(=O)c4ccccc4C3=O)ccc2OC)c1	10.4 µM	–
O=C(NC1=C(c2ccc(OC(F)(F)F)cc2)C(=O)c2ccccc2C1=O)c1ccc(Br)cc1	35.1 µM	–
O=C1C(NS(=O)(=O)c2ccc(Br)cc2)=C(N2CCOCC2)C(=O)c2ccccc21	13.2 µM	–
O=C(NC1=C(Cl)C(=O)c2ccccc2C1=O)c1ccccc1	1.1 µM	–
COc1ccc(C2=C(NC(=O)c3cccc(OC)c3)C(=O)c3ccccc3C2=O)cc1	17.5 µM	–
O=C1C(NS(=O)(=O)c2ccc(Br)cc2)=C(N2CCCCC2)C(=O)c2ccccc21	20.1 µM	–
